The source of these data is ChEMBL document CHEMBL3797161, “Design, Synthesis, and Immunological Evaluation of Benzyloxyalkyl-Substituted 1,2,3-Triazolyl α-GalCer Analogues” (ACS Med Chem Lett, 2016).

Series [1] has as its system Mus musculus. Kind of series: Stimulation of IL-4 production in Balb/c mouse at 1 ug, iv after 2 to 48 hrs by sandwich ELISA. The class given is functional, organism-based. In short, it runs like this:
(§1)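 BALB/c mice received glycolipid intravenously, 1 μg per animal. IFN-γ and IL-4 expression was then measured in vivo.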

The subject of series [2] is Mus musculus. Kind of series: Stimulation of IFN-gamma production in Balb/c mouse at 1 ug, iv after 2 to 48 hrs by sandwich ELISA. In kind it is functional, organism-based. In short, it runs like this:
as §1
(An ELISA detects its analyte on a solid surface through an enzyme-linked reagent.)

For series [3], the species on record is Mus musculus. Kind of series: Binding affinity to CD1D in Balb/c mouse splenocytes assessed as increase in IL-2 production at 10 to 1000 ng/ml after 48 hrs by sandwich ELISA. The class given is cell-based. In short, it runs like this: (§2)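 Splenocytes isolated from BALB/c mice were cultured in vitro with glycolipid (dissolved in DMSO) at 10, 100 or 1000 ng/mL for 48 h. IL-2, IL-4 and IFN-γ in the culture were measured by ELISA.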

In a further series the test system is T-cell. Put plainly: Binding affinity to CD1D in Balb/c mouse splenocytes assessed as T cell stimulation by measuring increase in cytokine expression after 48 hrs by sandwich ELISA. The class given is cell-based. The method in brief:
as §2

Series [4] is described as follows: Cytotoxicity against Balb/c mouse splenocytes assessed as reduction in cell proliferation up to 1000 ng/ml after 48 hrs by MTT assay. The class given is cell-based. The note with it: splenocyte. In short, it runs like this:
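Splenocytes from BALB/c mice were exposed to glycolipid at up to 1000 ng/mL for 48 h. Proliferation was read by MTT relative to untreated cells.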
A general note: Tetrazolium assays rely on reduction of a dye to a coloured formazan, in cell work by metabolically active cells.

The nature of series [5]: Solubility of compound in DMSO at 10 to 1000 ng/ml. In kind it is physicochemical.
The species entered for series [6] is Mus musculus. Kind of series: Binding affinity to CD1D in Balb/c mouse splenocytes assessed as increase in IL-4 production at 1000 ng/ml at 2 hrs by sandwich ELISA. The class given is cell-based. In short, it runs like this:
(§3)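 For cytokine kinetics, BALB/c mouse splenocytes were treated in vitro with glycolipid at 1000 ng/mL. Culture supernatants were sampled at 2, 12 and 24 h, and IL-4 and IFN-γ were quantified.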

The species named for series [7] is Mus musculus. Put plainly: Binding affinity to CD1D in Balb/c mouse splenocytes assessed as increase in IFN-gamma production at 1000 ng/ml at 24 hrs by sandwich ELISA. In kind it is cell-based. In short, it runs like this: as §3
For series [8], the species on record is Mus musculus. Kind of series: Binding affinity to CD1D in Balb/c mouse splenocytes assessed as increase in IL-4 production at 1000 ng/ml up to 24 hrs by sandwich ELISA. The class given is cell-based. In short, it runs like this:
as §3

For series [9], the species on record is Mus musculus. Put plainly: Binding affinity to CD1D in Balb/c mouse splenocytes assessed as increase in IFN-gamma production at 1000 ng/ml up to 12 hrs by sandwich ELISA. In kind it is cell-based. In short, it runs like this:
as §3

Series [10] is filed under the species Mus musculus. Kind of series: Binding affinity to CD1D in Balb/c mouse splenocytes assessed as increase in IFN-gamma production at 10 to 1000 ng/ml after 48 hrs by sandwich ELISA. In kind it is cell-based. The method in brief:
as §2

The species named for series [11] is Mus musculus. Put plainly: Binding affinity to CD1D in Balb/c mouse splenocytes assessed as increase in IL-4 production at 10 to 1000 ng/ml after 48 hrs by sandwich ELISA. In kind it is cell-based. The method in brief: as §2
Series [12] deals with T1, Antigen-presenting glycoprotein CD1d (Homo sapiens) (UniProt P15813).
T1 sequence (whole entry): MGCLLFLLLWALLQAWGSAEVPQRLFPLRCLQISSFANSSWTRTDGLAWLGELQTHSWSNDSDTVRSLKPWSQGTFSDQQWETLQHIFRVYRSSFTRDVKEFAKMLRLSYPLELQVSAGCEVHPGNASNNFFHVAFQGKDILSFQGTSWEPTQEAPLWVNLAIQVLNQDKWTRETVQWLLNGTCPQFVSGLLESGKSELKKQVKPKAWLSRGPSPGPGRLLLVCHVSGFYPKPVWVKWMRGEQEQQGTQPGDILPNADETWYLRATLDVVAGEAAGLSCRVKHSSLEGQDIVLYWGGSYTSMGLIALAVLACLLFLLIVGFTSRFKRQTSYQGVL
Put plainly: Binding affinity to CD1D (unknown origin) assessed as increase in IL-2 production at 100 ng/ml preincubated for 16 hrs followed by Valpha-14 Vbeta-8.2 DN3A4-1.2(1.2) iNKT hybridoma cells addition to compound-CD1D mixture measured after 16 hrs by sandwich ELISA. In short, it runs like this: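 Glycolipid incubated with CD1d protein for 16 h, then exposed to Vα14 Vβ8.2 DN3A4–1.2 (1.2) iNKT hybridoma cells; IL-2 secreted into the medium quantified.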

For series [13], the species on record is Mus musculus. Kind of series: Binding affinity to CD1D in Balb/c mouse splenocytes assessed as increase in IFN-gamma production at 1000 ng/ml after 48 hrs by sandwich ELISA. In kind it is cell-based.

Molecules are shown by their SMILES. Calls of active or inactive are those of the source. The rule behind the calls is not given here.

As to `CCCCCCCCCCCCCC[C@@H](O)[C@@H](O)[C@H](CO[C@H]1O[C@H](CO)[C@H](O)[C@H](O)[C@H]1O)n1cc(COCCCCCCCCOCc2ccccc2)nn1`, the outcome in the series with Mus musculus [1], with Mus musculus [2] and in the series listed under Mus musculus [3] was Active. Further, the Activity result in the series on T-cell is “Dose-dependent effect”; in [4], “Non-toxic”. In addition, in [5], the solubility entry is reported as “soluble”.

As to `CCCCCCCCCCCCCC[C@@H](O)[C@@H](O)[C@H](CO[C@H]1O[C@H](CO)[C@H](O)[C@H](O)[C@H]1O)n1cc(COCCOCc2ccccc2)nn1`, in the series listed under Mus musculus [3], the outcome was inactive. Further, the Activity entry with T-cell was “Dose-dependent effect”; in [4], “Non-toxic”. Moreover, in series [5], the solubility result is recorded as “soluble”.

As to `CCCCCCCCCCCCCC[C@@H](O)[C@@H](O)[C@H](CO[C@H]1O[C@H](CO)[C@H](O)[C@H](O)[C@H]1O)n1cc(COCCCCOCc2ccccc2)nn1`, the outcome in the series listed under Mus musculus [3] was Active. The Activity result in the series with T-cell is “Dose-dependent effect”; in series [4], “Non-toxic”. In addition, the solubility entry in series [5] is on record as “soluble”.

`CCCCCCCCCCCCCCCCCCCCCCCCCC(=O)N[C@@H](CO[C@H]1O[C@H](CO)[C@H](O)[C@H](O)[C@H]1O)[C@H](O)[C@H](O)CCCCCCCCCCCCCC` [RGI-7000]: the result in the series filed under Mus musculus [6], in the series filed under Mus musculus [7], in the series with Mus musculus [1], in the series on Mus musculus [2], in the series filed under Mus musculus [3] and in the series filed under Mus musculus [8] was Active. Also, the result (in the series filed under Mus musculus [9]; in the series listed under Mus musculus [10]; in the series listed under Mus musculus [11]; in [12]) was Active. In addition, the Activity result in [4] is reported as “Non-toxic”.

As to `CCCCCCCCCCCCCC[C@@H](O)[C@@H](O)[C@H](CO[C@H]1O[C@H](CO)[C@H](O)[C@H](O)[C@H]1O)n1cc(COCCCCCCCCCCCCOCCOCc2ccccc2)nn1`, the outcome in the series listed under Mus musculus [13] and in the series filed under Mus musculus [3] was Active. The Activity result is “Dose-dependent effect” with T-cell and “Non-toxic” in [4]. For the same compound, the solubility entry in [5] is on record as “soluble”.

For `CCCCCCCCCCCCCC[C@@H](O)[C@@H](O)[C@H](CO[C@H]1O[C@H](CO)[C@H](O)[C@H](O)[C@H]1O)n1cc(COCCCCCCOCc2ccccc2)nn1`, the outcome in the series listed under Mus musculus [13] and in the series listed under Mus musculus [3] was Active. Besides, the Activity result in the series with T-cell was “Dose-dependent effect”; in [4], “Non-toxic”. Also, the solubility entry in series [5] was “soluble”.

For `CCCCCCCCCCCCCC[C@@H](O)[C@@H](O)[C@H](CO[C@H]1O[C@H](CO)[C@H](O)[C@H](O)[C@H]1O)n1cc(COCCCCCCCCCCOCc2ccccc2)nn1`, the result in the series filed under Mus musculus [3] was Active. Besides, the Activity result in the series with T-cell was “Dose-dependent effect”; in [4], “Non-toxic”. For the same compound, the solubility result in series [5] was “soluble”.

For `CCCCCCCCCCCCCC[C@@H](O)[C@@H](O)[C@H](CO[C@H]1O[C@H](CO)[C@H](O)[C@H](O)[C@H]1O)n1cc(COCCCCCCCCCCCCOCc2ccccc2)nn1`, the result in the series listed under Mus musculus [3] was Active. Further, the values for the Activity result (with T-cell; in series [4]) were “Dose-dependent effect” and “Non-toxic”, respectively. Further, in series [5], the solubility entry is “soluble”.

As for `CCCCCCCCCCCCCC[C@@H](O)[C@@H](O)[C@H](CO[C@H]1O[C@H](CO)[C@H](O)[C@H](O)[C@H]1O)n1cc(COCCCCCCCCCCCCOCCCCCCOCc2ccccc2)nn1`, the outcome (in the series listed under Mus musculus [6]; in the series filed under Mus musculus [7]; in the series filed under Mus musculus [3]; in the series filed under Mus musculus [10]; in the series filed under Mus musculus [11]; in [12]) was Active. For the same compound, the outcome in the series with Mus musculus [1], in the series on Mus musculus [2], in the series filed under Mus musculus [8] and in the series listed under Mus musculus [9] was inactive. Further, the Activity entry in the series on T-cell is “Dose-dependent effect”; in series [4], “Non-toxic”. Also, the solubility result in series [5] was “soluble”.

For the compound `CCCCCCCCCCCCCC[C@@H](O)[C@@H](O)[C@H](CO[C@H]1O[C@H](CO)[C@H](O)[C@H](O)[C@H]1O)n1cc(COCCCCCCCCCCCCOCCCCOCc2ccccc2)nn1`, the result (in the series filed under Mus musculus [6]; in the series listed under Mus musculus [7]; in the series filed under Mus musculus [3]; in the series filed under Mus musculus [10]; in the series listed under Mus musculus [11]; in series [12]) was Active. Further, the outcome in the series with Mus musculus [1], in the series with Mus musculus [2], in the series filed under Mus musculus [8] and in the series listed under Mus musculus [9] was inactive. The values for the Activity result (in the series with T-cell; in [4]) were “Dose-dependent effect” and “Non-toxic”, respectively. Moreover, the solubility result in series [5] is on record as “soluble”.
